Measured values pooled from the literature.
Lines come from different studies, so protocols differ.
Target: cGMP-dependent protein kinase 1 (PRKG1, Homo sapiens, UniProt Q13976)
One construct used (Q13976 1-671): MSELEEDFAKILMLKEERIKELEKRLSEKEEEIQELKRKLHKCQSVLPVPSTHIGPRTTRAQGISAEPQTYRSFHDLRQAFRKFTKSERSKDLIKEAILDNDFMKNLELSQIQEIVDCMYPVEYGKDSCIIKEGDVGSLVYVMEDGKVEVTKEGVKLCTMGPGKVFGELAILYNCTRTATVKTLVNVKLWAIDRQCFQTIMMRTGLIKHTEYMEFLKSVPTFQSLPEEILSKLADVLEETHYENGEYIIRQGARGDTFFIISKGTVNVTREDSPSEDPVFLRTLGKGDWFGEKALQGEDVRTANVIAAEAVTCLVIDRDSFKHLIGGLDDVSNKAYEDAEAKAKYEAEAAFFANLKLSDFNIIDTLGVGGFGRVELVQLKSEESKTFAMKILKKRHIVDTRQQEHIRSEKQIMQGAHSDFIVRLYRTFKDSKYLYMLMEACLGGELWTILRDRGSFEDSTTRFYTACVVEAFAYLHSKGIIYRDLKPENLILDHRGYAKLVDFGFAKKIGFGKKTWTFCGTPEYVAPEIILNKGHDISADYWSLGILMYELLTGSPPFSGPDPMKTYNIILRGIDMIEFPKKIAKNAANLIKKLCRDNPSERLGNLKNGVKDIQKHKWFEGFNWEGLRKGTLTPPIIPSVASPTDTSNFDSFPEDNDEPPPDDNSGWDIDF

`Cn1cc(-c2cccc(N3CCc4c(sc5c4CC(C)(C)C5)C3=O)c2CO)cc(Nc2ccncn2)c1=O` gave an inhibition of 4% (enzyme activity; inhibitor; 1 µM).
`Cn1cncc1[C@](O)(COc1ccc(C#N)cc1-c1ccc(OC(F)(F)F)cc1)c1ccc(C#N)cc1` gave a remaining binding of 91% (cell-free assay; competition with immobilised ligand; 1 µM).
With `COc1cc(Nc2ncc(F)c(Nc3ccc4c(n3)NC(=O)C(C)(C)O4)n2)cc(OC)c1OC` the inhibition was 0% (binding; 10 µM).
The remaining binding of `N#CC1(c2ccccn2)CCN(Cc2cc(C(=O)O)c(=O)n3ccccc23)CC1` is reported as 98% (cell-free assay; competition with immobilised ligand; 1 µM).
`Cn1cc(-c2cc(F)cc(N3CCn4c(cc5c4CCCC5)C3=O)c2CO)cc(Nc2ccc(N3CCN(C4COC4)CC3)cn2)c1=O` has an inhibition of 8% (enzyme activity; inhibitor; 0.1 µM).
For `Nc1ncc(-c2nc(N3CCOCC3)nc(N3CCOCC3)n2)c(C(F)F)n1`, the remaining binding was 79% (binding; competition with immobilised ligand; 10 µM).
`CN1CCC(c2cc(-c3ccncc3)c(-c3ccc(F)cc3)[nH]2)CC1` gave an inhibition of 9% (enzyme activity; inhibitor; 10 µM).
With `C#Cc1n[nH]c2c(-c3cn([C@@H](C)c4ccccc4)c(=O)[nH]c3=O)cc(F)cc12` the inhibition was 5.1% (enzyme activity; inhibitor; 0.1 µM).
`COc1ncccc1-c1cnn2ccc(N3CCN(C(=O)OC(C)C)CC3)nc12` has a remaining binding of 100% (binding; competition with immobilised ligand; 1 µM).
For `Cc1nn(C)cc1-c1nc2c(N3CCN(Cc4ccc(Cl)cc4)CC3)c(Cl)cnc2[nH]1`, the remaining binding was 100% (binding; competition with immobilised ligand; 1 µM).
`C#Cc1n[nH]c2c(-c3cn([C@@H](C)c4ccccn4)c(=O)[nH]c3=O)cc(F)cc12` gave an inhibition of 0.5% (enzyme activity; inhibitor; 0.1 µM).
